From ChEMBL document CHEMBL3616441, “Discovery of a Selective and CNS Penetrant Negative Allosteric Modulator of Metabotropic Glutamate Receptor Subtype 3 with Antidepressant and Anxiolytic Activity in Rodents” (J Med Chem, 2015)
The source made the active and inactive calls. No cut-off for these calls is given here.

Legend:
[1] = target: Metabotropic glutamate receptor 5 (Rattus norvegicus, UniProt P31424); assay: Modulation of rat mGlu5 receptor assessed as calcium mobilization by cell based fluorescence assay; assay type: functional
Procedure, shortened: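 Calcium mobilization assay with fluorescence read-out in cells expressing mGlu5; full concentration-response curves; % Glu Max is the amplitude of response with 30 μM test compound as a percentage of the maximal response to 100 μM glutamate; values averaged over n-3.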

[2] = target: Metabotropic glutamate receptor 3 (Rattus norvegicus) (UniProt P31422); assay: Negative allosteric modulation of rat mGlu3 receptor assessed as amplitude response at 30 uM relative to glutamate
Procedure, shortened: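 Calcium mobilization in cell line stably expressing rat mGlu3 with promiscuous Gα15; fluorescence read-out; amplitude of glutamate response with 30 μM test compound expressed as percentage of maximal response (100 μM glutamate); average of n = 3.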

[3] = Plasma clearance in rat at 0.2 mg/kg, iv administered as cassette dose; assay type: ADME, organism-based
[4] = Volume of distribution at steady state in rat at 0.2 mg/kg, iv administered as cassette dose; assay type: ADME, organism-based; conditions: in vivo, read-out: Vdss
[5] = target: Metabotropic glutamate receptor 5 (Rattus norvegicus) (UniProt P31424); assay: Modulation of rat mGlu5 receptor assessed as assessed as calcium mobilization at 30 uM by cell based fluorescence assay; assay type: functional
[6] = Half life in rat at 0.2 mg/kg, iv administered as cassette dose; assay type: ADME, organism-based; conditions: in vivo
Plasma [7] = assay: Fraction unbound in rat plasma; assay type: ADME, cell-free
[8] = target: Metabotropic glutamate receptor 3 (Rattus norvegicus, UniProt P31422); assay: Negative allosteric modulation of rat mGlu3 receptor assessed as calcium mobilization by cell based fluorescence assay; assay type: functional
Procedure, shortened: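 Cell line stably expressing rat mGlu3 with the promiscuous G-protein Gα15. Calcium mobilization with fluorescence read-out, inhibition of the glutamate response. Full concentration-response curves, top concentration 30 μM. % Glu Max is the response with 30 μM test compound as a percentage of the maximal response to 100 μM glutamate. Values averaged over n-3.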

[9] = target: Metabotropic glutamate receptor 5 (Rattus norvegicus) (UniProt P31424); assay: Positive allosteric modulation of rat mGlu5 receptor assessed as calcium mobilization by cell based fluorescence assay; assay type: functional
Brain [10] = assay: Fraction unbound in rat brain; assay type: ADME, tissue-based
Cytochrome P450 2C9 = Cytochrome P450 2C9 (Homo sapiens, UniProt P11712); assay: Inhibition of CYP2C9 in human liver microsomes by cocktail assay; assay type: ADME
Procedure, shortened: (§1)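 Human liver microsome cocktail incubation with probe substrates for four P450s; inhibition of each isoform measured.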

[11] = Volume of distribution at steady state in rat at 1 mg/kg, iv and 3 mg/kg, po; assay type: ADME, organism-based; conditions: in vivo, read-out: Vdss
Procedure, shortened: (§2)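 Rat IV PK, n = 2, 1.0 mg/kg as solution in 10% EtOH, 50% PEG 400, 40% saline (1 mg/mL); oral arm 3.0 mg/kg as fine microsuspension in 0.1% Tween 80 and 0.5% methyl cellulose in H2O (0.3 mg/mL).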

in vivo [12] = conditions: rat, ip, 10 mg/kg
Cytochrome P450 1A2 = target: T1, Cytochrome P450 1A2 (Homo sapiens, UniProt P05177); assay: Inhibition of CYP1A2 in human liver microsomes by cocktail assay; assay type: ADME
T1 sequence (P05177 whole entry): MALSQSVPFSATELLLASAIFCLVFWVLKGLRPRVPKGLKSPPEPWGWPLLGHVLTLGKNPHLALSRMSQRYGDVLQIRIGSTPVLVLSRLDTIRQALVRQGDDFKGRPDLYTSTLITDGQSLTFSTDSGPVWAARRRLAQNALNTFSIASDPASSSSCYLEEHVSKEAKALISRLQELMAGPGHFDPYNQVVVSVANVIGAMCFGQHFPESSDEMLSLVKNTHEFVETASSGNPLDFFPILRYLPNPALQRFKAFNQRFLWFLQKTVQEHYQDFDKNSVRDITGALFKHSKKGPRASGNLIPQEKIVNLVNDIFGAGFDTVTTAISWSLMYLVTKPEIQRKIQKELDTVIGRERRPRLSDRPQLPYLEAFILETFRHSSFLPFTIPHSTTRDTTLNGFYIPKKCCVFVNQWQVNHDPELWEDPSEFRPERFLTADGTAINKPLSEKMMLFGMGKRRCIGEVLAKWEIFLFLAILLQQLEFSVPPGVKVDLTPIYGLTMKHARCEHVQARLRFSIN

Plasma [13] = assay: Fraction unbound in mouse plasma; assay type: ADME, cell-free
[14] = Plasma concentration in mouse at 10 mg/kg, ip after 30 mins; assay type: ADME, organism-based
Procedure, shortened: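 Single time-point tissue distribution in mice. Dosed IP as a fine microsuspension in 0.1% Tween 80 and 0.5% methyl cellulose in H2O (1 mg/mL). Plasma and brain were sampled 30 min post dose, n = 3.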

[15] = target: 5-hydroxytryptamine receptor 2B (Homo sapiens) (UniProt P41595); assay: Binding affinity to 5HT2B receptor (unknown origin) at 10 uM by radioligand binding assay
[16] = Cmax in mouse at 10 mg/kg, ip; assay type: ADME, organism-based; design: dose 10 mg/kg, route intraperitoneal; conditions: in vivo
[17] = target: 5-hydroxytryptamine receptor 2B (Homo sapiens) (UniProt P41595); assay: Antagonist activity at 5HT2B receptor (unknown origin) up to 10 uM
Mus musculus [18] = assay: Anxiolytic activity in CD1 mouse assessed as inhibition of marble burying behavior at 56.6 mg/kg, ip after 30 mins; assay type: functional, organism-based
MDCK [19] = assay: Apparent permeability from basolateral to apical side in MDCK cells expressing human MDR1 gene; assay type: ADME, cell-based, Canis lupus familiaris; conditions: dog
Procedure, shortened: (§3)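 Permeability and P-gp efflux measured in MDCK cells transfected with human MDR1 gene.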

[20] = Oral bioavailability in rat at 3 mg/kg; assay type: ADME, organism-based; conditions: in vivo
[21] = AUC (0 to infinity) in mouse at 10 mg/kg, ip; assay type: ADME, organism-based; design: dose 10 mg/kg, time infinity, route intraperitoneal; conditions: in vivo
Mus musculus [22] = assay: Anxiolytic activity in ip dosed CD1 mouse assessed as inhibition of marble burying behavior after 30 mins; assay type: functional, organism-based
Cytochrome P450 2D6 = Cytochrome P450 2D6 (Homo sapiens, UniProt P10635); assay: Inhibition of CYP2D6 in human liver microsomes by cocktail assay; assay type: ADME; procedure, shortened: as §1
[23] = target: Metabotropic glutamate receptor 2 (Rattus norvegicus) (UniProt P31421); assay: Negative allosteric modulation of rat mGlu2 receptor assessed as calcium mobilization at 30 uM by cell based fluorescence assay; assay type: functional
Procedure, shortened: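 Rat mGlu2 calcium mobilization assay with fluorescence read-out; full concentration-response curve analysis up to 30 μM top concentration.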

Rattus norvegicus [24] = assay: Antidepressant activity in Sprague-Dawley rat assessed as reduction of immobility time at 56.6 mg/kg, ip measured up to 6 mins by forced swim test; assay type: functional, organism-based
[25] = AUC (0 to infinity) in rat at 10 mg/kg, ip; assay type: ADME, organism-based; design: dose 10 mg/kg, time infinity, route intraperitoneal; conditions: in vivo
[26] = target: 5-hydroxytryptamine receptor 2B (Homo sapiens) (UniProt P41595); assay: Agonist activity at 5HT2B receptor (unknown origin) up to 10 uM
[27] = Cmax in rat at 10 mg/kg, ip; assay type: ADME, organism-based; design: dose 10 mg/kg, route intraperitoneal; conditions: in vivo
MDCK [28] = assay: Apparent permeability from apical to basolateral side in MDCK cells expressing human MDR1 gene; assay type: ADME, cell-based, Canis lupus familiaris; conditions: dog; procedure, shortened: as §3
in vivo [29] = conditions: mouse, ip, 10 mg/kg
Cytochrome P450 3A4 = Cytochrome P450 3A4 (Homo sapiens, UniProt P08684); assay: Inhibition of CYP3A4 in human liver microsomes by cocktail assay; assay type: ADME; procedure, shortened: as §1
[30] = Plasma clearance in rat at 1 mg/kg, iv and 3 mg/kg, po; assay type: ADME, organism-based
Procedure, shortened: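 Rat PK, n = 2 each route. IV: 1.0 mg/kg as solution in 10% EtOH, 50% PEG 400, 40% saline (1 mg/mL). Oral: 3.0 mg/kg as fine microsuspension in 0.1% Tween 80 and 0.5% methyl cellulose in H2O (0.3 mg/mL). Plasma clearance and bioavailability derived from plasma levels.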

Rattus norvegicus [31] = assay: Half life in rat at 1 mg/kg, iv and 3 mg/kg, po; assay type: ADME, organism-based; conditions: in vivo; procedure, shortened: as §2
Brain [32] = assay: Fraction unbound in mouse brain; assay type: ADME, tissue-based

Chain of 5-hydroxytryptamine receptor 2B (Homo sapiens) (P41595 whole entry): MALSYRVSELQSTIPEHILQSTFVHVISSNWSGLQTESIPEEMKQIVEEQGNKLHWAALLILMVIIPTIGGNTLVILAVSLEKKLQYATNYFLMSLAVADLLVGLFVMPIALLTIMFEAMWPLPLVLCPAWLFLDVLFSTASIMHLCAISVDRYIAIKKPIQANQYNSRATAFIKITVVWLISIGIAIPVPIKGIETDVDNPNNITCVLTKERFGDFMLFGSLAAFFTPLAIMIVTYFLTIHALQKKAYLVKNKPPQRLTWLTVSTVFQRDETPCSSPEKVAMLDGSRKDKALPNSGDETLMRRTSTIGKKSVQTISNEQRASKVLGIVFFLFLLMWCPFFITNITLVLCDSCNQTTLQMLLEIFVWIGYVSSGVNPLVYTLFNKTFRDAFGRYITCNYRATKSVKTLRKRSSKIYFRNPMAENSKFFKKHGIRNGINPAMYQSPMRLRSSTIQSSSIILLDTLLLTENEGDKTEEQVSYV
Chain of Metabotropic glutamate receptor 5 (Rattus norvegicus) (P31424 21-1203 limits assumed): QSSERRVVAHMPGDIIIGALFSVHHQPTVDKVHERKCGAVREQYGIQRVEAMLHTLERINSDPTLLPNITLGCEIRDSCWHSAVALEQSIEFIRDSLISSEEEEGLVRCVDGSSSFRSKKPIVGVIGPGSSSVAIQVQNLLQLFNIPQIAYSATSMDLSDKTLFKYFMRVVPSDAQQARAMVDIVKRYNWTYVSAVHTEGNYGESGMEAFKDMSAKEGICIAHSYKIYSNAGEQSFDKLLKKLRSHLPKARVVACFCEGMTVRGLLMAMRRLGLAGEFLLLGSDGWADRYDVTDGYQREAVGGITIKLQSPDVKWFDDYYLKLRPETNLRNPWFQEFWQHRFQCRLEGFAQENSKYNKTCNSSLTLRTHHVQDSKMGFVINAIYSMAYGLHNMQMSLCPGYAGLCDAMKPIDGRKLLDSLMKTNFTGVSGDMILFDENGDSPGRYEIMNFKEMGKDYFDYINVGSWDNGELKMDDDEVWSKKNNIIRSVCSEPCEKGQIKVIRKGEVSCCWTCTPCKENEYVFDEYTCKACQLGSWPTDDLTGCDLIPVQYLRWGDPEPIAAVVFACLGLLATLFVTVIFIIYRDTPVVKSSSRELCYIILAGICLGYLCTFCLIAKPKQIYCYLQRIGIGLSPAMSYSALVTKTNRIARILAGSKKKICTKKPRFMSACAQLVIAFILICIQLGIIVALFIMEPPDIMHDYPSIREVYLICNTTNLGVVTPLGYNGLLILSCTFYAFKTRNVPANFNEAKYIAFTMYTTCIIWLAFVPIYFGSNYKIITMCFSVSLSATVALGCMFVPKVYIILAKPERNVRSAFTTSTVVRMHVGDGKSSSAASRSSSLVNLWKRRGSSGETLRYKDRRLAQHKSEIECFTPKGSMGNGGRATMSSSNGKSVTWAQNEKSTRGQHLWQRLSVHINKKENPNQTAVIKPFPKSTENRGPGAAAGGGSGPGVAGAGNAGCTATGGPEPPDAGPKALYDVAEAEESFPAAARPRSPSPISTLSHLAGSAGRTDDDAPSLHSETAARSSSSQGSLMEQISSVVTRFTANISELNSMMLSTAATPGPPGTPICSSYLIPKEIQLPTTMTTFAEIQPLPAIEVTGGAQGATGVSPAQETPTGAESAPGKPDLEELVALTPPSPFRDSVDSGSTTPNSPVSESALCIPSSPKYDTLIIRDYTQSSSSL
Chain of Metabotropic glutamate receptor 2 (Rattus norvegicus) (P31421 19-872 limits assumed): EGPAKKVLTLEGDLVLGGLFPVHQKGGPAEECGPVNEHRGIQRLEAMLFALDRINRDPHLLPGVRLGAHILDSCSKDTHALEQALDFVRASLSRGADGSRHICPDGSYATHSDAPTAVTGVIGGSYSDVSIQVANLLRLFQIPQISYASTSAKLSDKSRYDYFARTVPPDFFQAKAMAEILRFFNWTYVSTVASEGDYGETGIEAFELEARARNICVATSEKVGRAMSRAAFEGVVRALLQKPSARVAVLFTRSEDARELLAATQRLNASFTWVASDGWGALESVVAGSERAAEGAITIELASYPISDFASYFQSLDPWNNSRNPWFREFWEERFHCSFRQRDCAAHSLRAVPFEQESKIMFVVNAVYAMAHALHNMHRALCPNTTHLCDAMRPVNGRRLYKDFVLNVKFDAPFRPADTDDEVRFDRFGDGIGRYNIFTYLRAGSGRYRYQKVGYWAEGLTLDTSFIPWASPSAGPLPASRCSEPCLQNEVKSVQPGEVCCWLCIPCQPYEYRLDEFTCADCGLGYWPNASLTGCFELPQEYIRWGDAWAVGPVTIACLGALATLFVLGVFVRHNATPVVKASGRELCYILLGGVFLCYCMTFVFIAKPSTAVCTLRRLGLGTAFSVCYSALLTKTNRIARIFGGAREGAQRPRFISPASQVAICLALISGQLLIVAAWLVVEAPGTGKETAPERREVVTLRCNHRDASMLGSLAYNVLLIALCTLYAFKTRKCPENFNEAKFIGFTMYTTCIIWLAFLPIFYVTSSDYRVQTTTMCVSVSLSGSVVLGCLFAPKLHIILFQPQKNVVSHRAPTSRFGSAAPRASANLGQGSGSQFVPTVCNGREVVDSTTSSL
Chain of Metabotropic glutamate receptor 5 (P31424 whole entry): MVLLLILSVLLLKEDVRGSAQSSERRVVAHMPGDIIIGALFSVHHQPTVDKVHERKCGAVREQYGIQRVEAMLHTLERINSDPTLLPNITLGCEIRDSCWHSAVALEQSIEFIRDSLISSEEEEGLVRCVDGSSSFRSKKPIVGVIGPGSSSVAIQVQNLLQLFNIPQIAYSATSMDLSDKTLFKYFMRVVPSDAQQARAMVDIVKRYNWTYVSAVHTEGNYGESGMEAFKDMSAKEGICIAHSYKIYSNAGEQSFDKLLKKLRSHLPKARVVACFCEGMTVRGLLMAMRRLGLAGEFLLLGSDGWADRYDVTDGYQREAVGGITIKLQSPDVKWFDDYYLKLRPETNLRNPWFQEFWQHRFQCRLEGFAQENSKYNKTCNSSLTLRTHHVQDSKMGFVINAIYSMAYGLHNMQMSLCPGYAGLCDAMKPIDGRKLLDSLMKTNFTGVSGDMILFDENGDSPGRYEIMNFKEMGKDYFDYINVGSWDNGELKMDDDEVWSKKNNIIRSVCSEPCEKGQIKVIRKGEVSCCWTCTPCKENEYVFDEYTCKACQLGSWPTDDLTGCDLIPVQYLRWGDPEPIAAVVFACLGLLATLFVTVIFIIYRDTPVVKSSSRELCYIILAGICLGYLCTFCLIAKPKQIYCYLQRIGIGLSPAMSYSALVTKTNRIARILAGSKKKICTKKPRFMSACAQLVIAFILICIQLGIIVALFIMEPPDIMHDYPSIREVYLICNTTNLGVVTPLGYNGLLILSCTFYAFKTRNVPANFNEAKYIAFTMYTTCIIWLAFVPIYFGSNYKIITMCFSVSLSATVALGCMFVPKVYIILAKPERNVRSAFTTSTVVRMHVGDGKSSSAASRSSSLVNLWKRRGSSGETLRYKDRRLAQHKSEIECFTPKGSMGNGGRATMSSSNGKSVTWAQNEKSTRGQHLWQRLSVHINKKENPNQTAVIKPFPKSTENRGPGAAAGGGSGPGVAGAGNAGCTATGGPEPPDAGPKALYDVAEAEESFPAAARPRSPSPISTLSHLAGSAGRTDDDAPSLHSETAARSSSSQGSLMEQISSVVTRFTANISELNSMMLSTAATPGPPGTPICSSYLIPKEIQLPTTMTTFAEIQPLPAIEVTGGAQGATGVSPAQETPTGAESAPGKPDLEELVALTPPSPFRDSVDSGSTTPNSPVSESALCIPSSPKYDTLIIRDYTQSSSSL
Chain of Metabotropic glutamate receptor 3 (Rattus norvegicus) (P31422 23-879 limits assumed): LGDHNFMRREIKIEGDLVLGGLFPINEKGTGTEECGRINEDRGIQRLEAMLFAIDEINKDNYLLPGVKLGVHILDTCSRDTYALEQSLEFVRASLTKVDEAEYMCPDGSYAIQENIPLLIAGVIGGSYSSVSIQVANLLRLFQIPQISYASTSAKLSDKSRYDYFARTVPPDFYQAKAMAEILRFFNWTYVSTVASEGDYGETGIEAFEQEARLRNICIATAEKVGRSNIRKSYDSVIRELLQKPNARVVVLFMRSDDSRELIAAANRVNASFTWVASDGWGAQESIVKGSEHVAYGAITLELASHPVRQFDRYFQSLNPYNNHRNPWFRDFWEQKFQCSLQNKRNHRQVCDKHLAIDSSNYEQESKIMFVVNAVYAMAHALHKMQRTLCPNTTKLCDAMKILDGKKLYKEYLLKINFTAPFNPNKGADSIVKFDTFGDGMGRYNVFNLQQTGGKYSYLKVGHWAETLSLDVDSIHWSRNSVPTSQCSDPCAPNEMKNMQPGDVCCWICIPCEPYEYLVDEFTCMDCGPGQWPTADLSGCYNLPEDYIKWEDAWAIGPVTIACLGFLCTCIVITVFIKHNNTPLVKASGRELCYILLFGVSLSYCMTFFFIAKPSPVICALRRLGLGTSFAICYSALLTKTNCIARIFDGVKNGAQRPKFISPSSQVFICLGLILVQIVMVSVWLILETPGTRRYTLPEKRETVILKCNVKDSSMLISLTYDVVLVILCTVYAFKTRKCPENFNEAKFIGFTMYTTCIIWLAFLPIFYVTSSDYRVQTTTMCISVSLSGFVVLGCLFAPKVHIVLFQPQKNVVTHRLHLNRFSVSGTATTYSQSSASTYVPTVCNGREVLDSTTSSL
Chain of Cytochrome P450 3A4 (P08684 whole entry): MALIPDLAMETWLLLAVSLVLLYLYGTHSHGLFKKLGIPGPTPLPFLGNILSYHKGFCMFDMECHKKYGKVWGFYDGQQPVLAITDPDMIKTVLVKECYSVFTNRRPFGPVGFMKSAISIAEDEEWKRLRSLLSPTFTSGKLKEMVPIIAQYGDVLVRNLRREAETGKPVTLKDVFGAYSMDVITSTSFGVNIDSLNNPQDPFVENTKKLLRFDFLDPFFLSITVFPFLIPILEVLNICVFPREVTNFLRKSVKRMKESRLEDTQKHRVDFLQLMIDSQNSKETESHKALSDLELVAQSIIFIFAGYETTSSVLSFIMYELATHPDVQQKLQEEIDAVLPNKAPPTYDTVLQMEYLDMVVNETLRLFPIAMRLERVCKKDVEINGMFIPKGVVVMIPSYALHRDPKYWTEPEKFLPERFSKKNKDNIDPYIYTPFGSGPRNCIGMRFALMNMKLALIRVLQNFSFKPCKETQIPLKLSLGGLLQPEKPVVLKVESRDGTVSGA

## C[C@@H]1CN(c2cc(F)cc(C#N)c2)C(=O)c2cc(COc3ccc(Cl)cn3)nn21
[1]
  EC50: 1040 nM
[2]
  Activity: 1.92%
[3]
  clearance: 13 mL/min/kg
[4]
  Vd: 2.2 L/kg
[5]
  Activity: 28%
[6]
  half-life: 194 min
Plasma [7]
  Fu: 0.045
[8]
  IC50: 315 nM
[9]
  Activity: Active
Brain [10]
  Fu: 0.032

## C[C@@H]1CN(c2cccnc2F)C(=O)c2cc(COc3ccc(Cl)cn3)nn21
Cytochrome P450 2C9
  IC50: 25.6 µM
[11]
  Vd: 1.4 L/kg
In vivo [12]
  Tmax: 12.3 min
Cytochrome P450 1A2
  IC50: > 30 µM
Plasma [13]
  Fu: 0.163
[14]
  concentration at 0.5 h: 2290 nM
[15]
  inhibition: 65%
[16]
  Cmax: 4.48 µM
[1]
  EC50: > 30000 nM
[2]
  Activity: 1.71%
[17]
  Activity: Active
Mus musculus [18]
  inhibition: Active
[3]
  clearance: 37 mL/min/kg
[4]
  Vd: 1.6 L/kg
MDCK [19]
  Papp: 49.9 ×10⁻⁶ cm/s
[20]
  bioavailability: 60%
[21]
  AUC(0-inf): 7.26 µM·h
[6]
  half-life: 42 min
Mus musculus [22]
  inhibition: Dose-dependent effect
Cytochrome P450 2D6
  IC50: > 30 µM
[23]
  Activity: inactive
Rattus norvegicus [24]
  Activity: Active
[25]
  AUC(0-inf): 11.5 µM·h
[26]
  Activity: inactive
[27]
  Cmax: 4.57 µM
Plasma [7]
  Fu: 0.083
MDCK [28]
  Papp: 45 ×10⁻⁶ cm/s
In vivo [29]
  Tmax: 30 min
[8]
  IC50: 392 nM
Cytochrome P450 3A4
  IC50: > 30 µM
[30]
  clearance: 30 mL/min/kg
Brain [10]
  Fu: 0.052
Rattus norvegicus [31]
  t1/2: 49 min
Brain [32]
  Fu: 0.035

## C[C@@H]1CN(c2ccc(F)cc2)C(=O)c2cc(COc3ccccn3)nn21
[23]
  Activity: inactive
